Results published in ChEMBL document CHEMBL3585276, “Topoisomerase I and II inhibitory activity, cytotoxicity, and structure-activity relationship study of dihydroxylated 2,6-diphenyl-4-aryl pyridines” (Bioorg Med Chem, 2015).

Legend:
[1] = test system: HCT-15; test: Cytotoxicity against human HCT15 cells measured on day 4 by CCK8 assay; assay type: functional, cell-based; details: HCT-15, 96 h
In short: (§1)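 Cells seeded at […], grown overnight in medium with 10% FBS at 37 °C under 5% CO2. On day 2 they were serum-starved 4 h, then exposed to graded compound concentrations. On day 4 CCK-8 was added for a further 4 h and absorbance read at 450 nm. IC50 came from a four-parameter logistic fit, mean ± SD of three experiments in triplicate.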

[2] = target: DNA topoisomerase 2-alpha (Homo sapiens) (UniProt P11388); test: Inhibition of recombinant human DNA topoisomerase-2alpha using supercoiled pBR322 plasmid DNA as substrate at 100 uM after 30 mins by agarose gel electrophoresis relative to control
In short: (§2)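 200 ng supercoiled pBR322 with 1 unit human topo II, incubated 30 min at 30 °C with or without compound in 10 mM Tris–HCl pH 7.9, 50 mM NaCl, 5 mM MgCl2, 1 mM EDTA, 1 mM ATP and 15 µg/mL BSA. Reaction was stopped with 7 mM EDTA and run on 1% agarose in TAE at 25 V. Gel was stained with ethidium bromide, visualized under UV, and supercoiled DNA quantitated densitometrically.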

[3] = test system: DU-145; test: Cytotoxicity against human DU145 cells measured on day 4 by CCK8 assay; assay type: functional, cell-based; details: DU-145, 96 h; in short: as §1
[4] = target: DNA topoisomerase 2-alpha (Homo sapiens) (UniProt P11388); test: Inhibition of recombinant human DNA topoisomerase-2alpha using supercoiled pBR322 plasmid DNA as substrate at 20 uM after 30 mins by agarose gel electrophoresis relative to control; in short: as §2
[5] = target: T1, DNA topoisomerase 1 (Homo sapiens) (UniProt P11387); test: Inhibition of recombinant human DNA topoisomerase-1 assessed as relaxation of supercoiled DNA pBR322 at 100 uM after 30 mins by agarose gel electrophoresis relative to control
T1 sequence (whole entry): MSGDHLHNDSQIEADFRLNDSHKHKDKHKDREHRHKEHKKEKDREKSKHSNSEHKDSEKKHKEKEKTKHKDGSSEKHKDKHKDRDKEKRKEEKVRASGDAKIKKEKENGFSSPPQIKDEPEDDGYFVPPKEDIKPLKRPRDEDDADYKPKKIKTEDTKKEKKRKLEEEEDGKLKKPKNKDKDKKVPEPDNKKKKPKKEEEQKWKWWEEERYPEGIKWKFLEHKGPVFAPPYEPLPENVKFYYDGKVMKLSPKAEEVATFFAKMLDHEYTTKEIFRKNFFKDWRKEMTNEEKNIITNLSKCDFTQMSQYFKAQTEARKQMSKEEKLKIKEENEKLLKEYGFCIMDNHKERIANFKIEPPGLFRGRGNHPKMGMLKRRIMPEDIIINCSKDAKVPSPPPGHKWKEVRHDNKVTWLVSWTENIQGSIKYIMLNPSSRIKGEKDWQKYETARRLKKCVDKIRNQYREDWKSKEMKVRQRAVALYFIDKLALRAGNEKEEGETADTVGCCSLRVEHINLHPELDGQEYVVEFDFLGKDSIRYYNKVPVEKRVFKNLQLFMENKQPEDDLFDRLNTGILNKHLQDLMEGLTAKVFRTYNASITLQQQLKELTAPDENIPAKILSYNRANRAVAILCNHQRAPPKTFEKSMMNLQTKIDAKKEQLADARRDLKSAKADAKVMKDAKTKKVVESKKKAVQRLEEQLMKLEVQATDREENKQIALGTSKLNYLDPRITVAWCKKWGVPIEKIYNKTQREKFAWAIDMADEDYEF
In short: (§3)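 Relaxation assay with 100 ng pBR322 plasmid DNA and 1 unit recombinant human topo I. Buffer was 10 mM Tris–HCl pH 7.9, 150 mM NaCl, 0.1% BSA, 1 mM spermidine and 5% glycerol, incubated 37 °C for 30 min with or without compound. Products were run on a 1% agarose gel in TAE at 15 V for 7 h and stained with ethidium bromide (0.5 µg/mL) for 30 min.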

[6] = test system: T47D; test: Cytotoxicity against human T47D cells measured on day 4 by CCK8 assay; assay type: functional, cell-based; details: 96 h; in short: as §1
[7] = test system: HeLa; test: Cytotoxicity against human HeLa cells measured on day 4 by CCK8 assay; assay type: functional, cell-based; details: 96 h; in short: as §1
[8] = target: T1, DNA topoisomerase 1 (Homo sapiens); test: Inhibition of recombinant human DNA topoisomerase-1 assessed as relaxation of supercoiled DNA pBR322 at 20 uM after 30 mins by agarose gel electrophoresis relative to control; in short: as §3

DNA topoisomerase 2-alpha (Homo sapiens), sequence (P11388 whole entry): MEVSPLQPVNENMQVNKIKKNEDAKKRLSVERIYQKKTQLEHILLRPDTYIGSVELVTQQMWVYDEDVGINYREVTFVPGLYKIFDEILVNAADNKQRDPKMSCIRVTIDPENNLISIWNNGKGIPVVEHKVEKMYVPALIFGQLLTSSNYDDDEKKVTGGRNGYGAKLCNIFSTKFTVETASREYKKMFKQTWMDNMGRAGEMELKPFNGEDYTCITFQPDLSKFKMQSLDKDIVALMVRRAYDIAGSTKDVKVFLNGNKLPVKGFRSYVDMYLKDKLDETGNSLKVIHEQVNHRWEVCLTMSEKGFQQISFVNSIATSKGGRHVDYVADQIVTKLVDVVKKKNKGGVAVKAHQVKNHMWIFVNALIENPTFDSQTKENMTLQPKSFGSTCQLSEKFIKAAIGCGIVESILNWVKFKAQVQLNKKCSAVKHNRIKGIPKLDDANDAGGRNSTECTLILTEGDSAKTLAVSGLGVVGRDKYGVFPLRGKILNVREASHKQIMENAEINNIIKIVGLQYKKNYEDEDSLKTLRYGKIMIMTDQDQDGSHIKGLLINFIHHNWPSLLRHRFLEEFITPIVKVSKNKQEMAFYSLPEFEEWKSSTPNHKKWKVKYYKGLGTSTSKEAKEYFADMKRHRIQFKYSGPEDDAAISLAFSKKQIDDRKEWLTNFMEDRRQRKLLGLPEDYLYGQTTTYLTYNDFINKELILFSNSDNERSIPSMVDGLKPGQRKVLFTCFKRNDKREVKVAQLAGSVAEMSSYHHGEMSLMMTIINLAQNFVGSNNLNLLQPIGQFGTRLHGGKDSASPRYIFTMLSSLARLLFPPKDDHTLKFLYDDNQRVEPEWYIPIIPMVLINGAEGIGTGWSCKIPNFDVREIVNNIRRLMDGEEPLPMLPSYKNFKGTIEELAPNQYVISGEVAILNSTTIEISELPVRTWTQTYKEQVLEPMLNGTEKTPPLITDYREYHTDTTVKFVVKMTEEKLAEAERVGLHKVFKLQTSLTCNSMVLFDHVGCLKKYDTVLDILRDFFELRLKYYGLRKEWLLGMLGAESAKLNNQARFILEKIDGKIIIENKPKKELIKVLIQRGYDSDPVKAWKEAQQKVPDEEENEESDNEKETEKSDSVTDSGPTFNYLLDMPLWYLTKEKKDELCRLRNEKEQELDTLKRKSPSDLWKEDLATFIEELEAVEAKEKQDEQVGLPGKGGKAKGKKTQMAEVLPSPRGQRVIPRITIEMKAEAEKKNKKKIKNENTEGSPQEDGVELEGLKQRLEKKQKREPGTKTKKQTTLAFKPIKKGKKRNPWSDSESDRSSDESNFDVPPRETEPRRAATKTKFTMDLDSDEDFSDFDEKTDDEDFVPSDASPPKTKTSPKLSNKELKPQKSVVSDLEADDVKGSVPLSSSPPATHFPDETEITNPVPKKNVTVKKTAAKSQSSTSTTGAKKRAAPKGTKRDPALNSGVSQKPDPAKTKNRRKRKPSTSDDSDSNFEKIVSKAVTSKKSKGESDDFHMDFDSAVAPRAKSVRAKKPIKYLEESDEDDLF

| inhibition [2] | inhibition [4] | inhibition [5] | inhibition [8] | SMILES | IC50 [1] | IC50 [3] | IC50 [6] | IC50 [7] |
| --- | --- | --- | --- | --- | --- | --- | --- | --- |
| 78.2% | 11% | 10.2% | – | Oc1cccc(-c2cc(-c3ccsc3)cc(-c3ccccc3O)n2)c1 | > 50 µM | > 50 µM | > 50000 nM | > 50 µM |
| 78.1% | 12.1% | 83.2% | 1.5% | Oc1cccc(-c2cc(-c3cccs3)cc(-c3ccccc3O)n2)c1 | > 50 µM | 9.3 µM | > 50000 nM | > 50 µM |
| 88.2% | 20.6% | 97.8% | 0% | Oc1cccc(-c2cc(-c3ccco3)cc(-c3cccc(O)c3)n2)c1 | 1.89 µM | 2.15 µM | 3520 nM | 5.99 µM |
| 88.6% | 21.5% | 85.7% | 1.1% | Oc1ccc(-c2cc(-c3cccs3)cc(-c3cccc(O)c3)n2)cc1 | 1.77 µM | 1.89 µM | 780 nM | 4.14 µM |
| 95% | 19.7% | 37.4% | 1.3% | Oc1ccc(-c2cc(-c3ccoc3)cc(-c3cccc(O)c3)n2)cc1 | 0.93 µM | 2.7 µM | 2610 nM | 3.31 µM |
| 11.9% | – | 2.4% | – | Oc1ccc(-c2cc(-c3ccccn3)cc(-c3cccc(O)c3)n2)cc1 | > 50 µM | 1.98 µM | 980 nM | 1.93 µM |
| 91.5% | 44.7% | 17.1% | – | Oc1ccc(-c2cc(-c3ccsc3)cc(-c3cccc(O)c3)n2)cc1 | 1.18 µM | 2.23 µM | 760 nM | 2.58 µM |
| 62.5% | 1.5% | 35.4% | 0.1% | Oc1cccc(-c2cc(-c3ccccn3)cc(-c3ccccc3O)n2)c1 | > 50 µM | 17.1 µM | 2560 nM | 2.02 µM |
| 84.8% | 13.6% | 83% | 0% | Oc1ccc(-c2cc(-c3ccco3)cc(-c3ccccc3O)n2)cc1 | > 50 µM | > 50 µM | > 50000 nM | > 50 µM |
| 8.3% | – | 1.5% | 0% | Oc1ccc(-c2cc(-c3cccnc3)cc(-c3ccccc3O)n2)cc1 | > 50 µM | > 50 µM | > 50000 nM | > 50 µM |
| 11.2% | – | 2.1% | 1.9% | Oc1cccc(-c2cc(-c3cccnc3)cc(-c3cccc(O)c3)n2)c1 | > 50 µM | > 50 µM | > 50000 nM | > 50 µM |
| 7.3% | – | 44.2% | 2% | Oc1cccc(-c2cc(-c3ccoc3)cc(-c3cccc(O)c3)n2)c1 | 1.02 µM | 1.65 µM | 2590 nM | 4.63 µM |
| 84.5% | 4.7% | 0% | – | Oc1ccccc1-c1cc(-c2ccsc2)cc(-c2ccccc2O)n1 | > 50 µM | > 50 µM | > 50000 nM | > 50 µM |
| 80.6% | 9.7% | 13.8% | – | Oc1ccc(-c2cc(-c3ccsc3)cc(-c3ccccc3O)n2)cc1 | > 50 µM | > 50 µM | > 50000 nM | > 50 µM |
| 62.1% | 7% | 29.5% | – | Oc1cccc(-c2cc(-c3ccoc3)cc(-c3ccccc3O)n2)c1 | > 50 µM | 2.79 µM | > 50000 nM | > 50 µM |

Second part, the molecule before the results:

| SMILES | inhibition [2] | inhibition [4] | inhibition [5] | inhibition [8] | IC50 [1] | IC50 [3] | IC50 [6] | IC50 [7] |
| --- | --- | --- | --- | --- | --- | --- | --- | --- |
| Oc1cccc(-c2cc(-c3ccccn3)cc(-c3cccc(O)c3)n2)c1 | 52.2% | 4.3% | 8.3% | – | 3.51 µM | 3.61 µM | 1410 nM | 6.5 µM |
| Oc1ccccc1-c1cc(-c2cccs2)cc(-c2ccccc2O)n1 | 55.9% | 10.8% | 77.2% | 0.2% | > 50 µM | > 50 µM | > 50000 nM | > 50 µM |
| Oc1ccc(-c2cc(-c3cccnc3)cc(-c3cccc(O)c3)n2)cc1 | 14.8% | – | 5.9% | 2.8% | > 50 µM | 6.39 µM | > 50000 nM | > 50 µM |
| Oc1ccccc1-c1cc(-c2ccoc2)cc(-c2ccccc2O)n1 | 12.2% | – | 1% | – | > 50 µM | > 50 µM | > 50000 nM | > 50 µM |
| Oc1ccc(-c2cc(-c3cccnc3)cc(-c3ccc(O)cc3)n2)cc1 | 65.8% | 25.7% | 8.7% | 5% | 0.84 µM | 0.24 µM | 2030 nM | 0.6 µM |
| Oc1ccc(-c2cc(-c3ccoc3)cc(-c3ccc(O)cc3)n2)cc1 | 12% | – | 74.9% | 0% | 1.53 µM | 3.44 µM | 3460 nM | 3.42 µM |
| Oc1ccccc1-c1cc(-c2cccnc2)cc(-c2ccccc2O)n1 | 5.2% | – | 66.4% | 0% | > 50 µM | > 50 µM | > 50000 nM | > 50 µM |
| COc1cc([C@@H]2c3cc4c(cc3[C@@H](O[C@@H]3O[C@@H]5CO[C@@H](C)O[C@H]5[C@H](O)[C@H]3O)[C@H]3COC(=O)[C@H]23)OCO4)cc(OC)c1O [ETOPOSIDE] | – | – | – | – | 18.9 µM | 2.09 µM | 13700 nM | 7.32 µM |
| COc1cccc2c1C(=O)c1c(O)c3c(c(O)c1C2=O)C[C@@](O)(C(=O)CO)C[C@@H]3O[C@H]1C[C@H](N)[C@H](O)[C@H](C)O1 [DOXORUBICIN] | – | – | – | – | 1.23 µM | – | 1340 nM | 0.88 µM |
| Oc1ccc(-c2cc(-c3ccccn3)cc(-c3ccccc3O)n2)cc1 | 7.8% | – | 0.2% | – | > 50 µM | 25.4 µM | > 50000 nM | > 50 µM |
| Oc1ccc(-c2cc(-c3ccccn3)cc(-c3ccc(O)cc3)n2)cc1 | 27.4% | – | 1.4% | – | > 50 µM | > 50 µM | 1040 nM | > 50 µM |
| Oc1ccc(-c2cc(-c3ccco3)cc(-c3cccc(O)c3)n2)cc1 | 92.8% | 21.8% | 100% | 1.5% | 0.84 µM | 2.07 µM | 1280 nM | 5.17 µM |
| Oc1ccc(-c2cc(-c3ccco3)cc(-c3ccc(O)cc3)n2)cc1 | 92.3% | 48.4% | 100% | 0% | 14 µM | > 50 µM | 21100 nM | > 50 µM |
| Oc1ccccc1-c1cc(-c2ccccn2)cc(-c2ccccc2O)n1 | 65.5% | 4.3% | 0.8% | – | > 50 µM | > 50 µM | > 50000 nM | > 50 µM |
| CC[C@@]1(O)C(=O)OCc2c1cc1n(c2=O)Cc2cc3ccccc3nc2-1 [CAMPTOTHECIN] | – | – | – | – | 2.82 µM | 0.02 µM | 1840 nM | 0.18 µM |
